The results in this text go back to ChEMBL document CHEMBL2146365, “Design and synthesis of EGFR dimerization inhibitors and evaluation of their potential in the treatment of psoriasis” (Bioorg Med Chem, 2012).

The structures appear in SMILES notation. Calls of active or inactive are those of the source. The rule behind the calls is not given here.

Assay [1] in a line: Antioxidant activity in bovine brain assessed as inhibition of iron-ascorbate-induced lipid peroxidation by thiobarbituric acid test. Type of assay: functional, tissue-based, Bos taurus. In a few lines:
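Hit compounds were tested for inhibition of lipid peroxidation by the thiobarbituric acid (TBA) assay. Propyl gallate served as the standardizing positive control, tested at 100 µM.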

The target of assay [2] is Epidermal growth factor receptor (Homo sapiens) (UniProt P00533). Put plainly: Inhibition of phosphorylated EGFR dimerization in HPV-16 transformed human CCD-1106 cells at 126.7 uM after 30 mins by densitometric analysis. It counts as cell-based. In a few lines: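 CCD-1106 cells were exposed to compounds for 30 min at 37 °C, then stimulated with EGF 50 ng/mL for 10 min. They were cross-linked with 2 mM BS3 for 30 min at room temperature and quenched with Tris (pH 7.5). Lysates were run on SDS-PAGE and immunoblotted for phospho-EGFR (Tyr1173) and total EGFR. The ~340 kDa dimer band was quantified by densitometry against the no-inhibitor control.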

Assay [3] has the same target. Nature of the assay: Inhibition of EGFR-mediated ERK1 phosphorylation in HPV-16 transformed human CCD-1106 cells at 116.8 uM after 30 mins by densitometric analysis. It counts as cell-based. Put shortly: (§1)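 CCD-1106 cells were treated with compound for 30 min at 37 °C, then stimulated with EGF. Lysates were separated by SDS-PAGE, blotted to nitrocellulose and blocked in 3% BSA/NaTT. Blots were probed with p-ERK (E-4) or p-p38 (D-8) antibodies, detected by ECL and quantified by densitometry.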

For assay [4] the target is unchanged. Put plainly: Inhibition of EGFR-mediated ERK2 phosphorylation in HPV-16 transformed human CCD-1106 cells at 116.8 uM after 30 mins by densitometric analysis. Type of assay: cell-based. Put shortly:
as §1

Assay [5] shares this target. Put plainly: Inhibition of EGFR-mediated p38 phosphorylation in HPV-16 transformed human CCD-1106 cells at 116.8 uM after 30 mins by densitometric analysis. Type of assay: cell-based. Put shortly:
as §1

Assay [6] can be described thus: Growth inhibition of HPV-16 transformed human CCD-1106 cells after 72 hrs by neutral red uptake assay. Type of assay: functional. The conditions noted are these: CCD-1106, 72 h. In a few lines: (§2)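 Neutral red uptake assay over 72 h. Cells were seeded at 10,000 cells/well and attached overnight, then exposed to eight concentrations with six replicates (DMSO <1%). CCD-1106 were grown in keratinocyte SFM with supplements. HaCaT were grown in DMEM with 10% FBS and 2 mM L-glutamine. NHEK (pooled adult) were grown in keratinocyte growth medium with supplement. Values are means, n = 6, against the untreated control.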

In assay [7] the test system is HaCaT. Put plainly: Growth inhibition of human HaCaT cells after 72 hrs by neutral red uptake assay. It counts as functional. In a few lines:
as §2

Assay [8] can be described thus: Growth inhibition of human NHEK cells after 72 hrs by neutral red uptake assay. It counts as functional. In a few lines: as §2
The nature of assay [9]: Cytotoxicity against HPV-16 transformed human CCD-1106 cells assessed as cell viability after 6 hrs by MTT assay. Type of assay: functional. The note with it: CCD-1106, 6 h, read-out: LD50 (the source's name). Put shortly:
(§3)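 Cells were plated at 10,000/well, attached overnight, and exposed 6 or 24 h to eight drug concentrations with six in-plate replicates (DMSO <1%). MTT (0.5 mg/ml in PBS) was added for 2 h at 37 °C, then dissolved in 90% isopropanol/10% DMSO, and A590 was read. Values were corrected against untreated controls. LD₅₀ is reported as mean ± S.E.M., n = 3.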
For orientation: Tetrazolium assays rely on reduction of a dye to a coloured formazan, in cell work by metabolically active cells.

A short description of assay [10]: Cytotoxicity against HPV-16 transformed human CCD-1106 cells assessed as cell viability after 24 hrs by MTT assay. It counts as functional. The conditions noted are these: CCD-1106, 24 h, read-out: LD50 (the source's name). In a few lines: as §3
In assay [11] the test system is HaCaT. Put plainly: Induction of apoptosis in human HaCaT cells assessed as viable cells at 111.6 uM after 9 hrs by AnnexinV-FITC/propidium iodide based FACS flow cytometry. Type of assay: functional. The note with it: read-out: Activity. Put shortly: (§4)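 HaCaT cells at 10^6 cells/ml were attached overnight and exposed to vehicle, 111.6, 223.2 or 446 µM for 9 h. Cells were then trypsinized, washed in ice-cold PBS and stained with Annexin V-FITC/PI. FACScan analysis used FL1/FL2, 10,000 events per sample, scatter gating, and quadrants set with single-stain controls. Runs were in triplicate and results are means of two experiments.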

The subject of assay [12] is HaCaT. Nature of the assay: Induction of apoptosis in human HaCaT cells assessed as early phase apoptotic cells at 111.6 uM after 9 hrs by AnnexinV-FITC/propidium iodide based FACS flow cytometry. Type of assay: functional. In a few lines: as §4
A general note: Flow cytometry measures light scatter and fluorescence of single cells or particles in a stream.

Assay [13] concerns HaCaT. Put plainly: Induction of apoptosis in human HaCaT cells assessed as late phase apoptotic/necrotic cells at 111.6 uM after 9 hrs by AnnexinV-FITC/propidium iodide based FACS flow cytometry. Type of assay: functional. Put shortly:
as §4

Assay [14] has as its system HaCaT. Nature of the assay: Induction of apoptosis in human HaCaT cells assessed as viable cells at 446 uM after 9 hrs by AnnexinV-FITC/propidium iodide based FACS flow cytometry. The conditions noted are these: read-out: Activity. It counts as functional. In a few lines: as §4
Assay [15] concerns HaCaT. Nature of the assay: Induction of apoptosis in human HaCaT cells assessed as late phase apoptotic/necrotic cells at 223.2 uM after 9 hrs by AnnexinV-FITC/propidium iodide based FACS flow cytometry. It counts as functional. In a few lines: as §4
For assay [16], the system named is HaCaT. Put plainly: Induction of apoptosis in human HaCaT cells assessed as early phase apoptotic cells at 223.2 uM after 9 hrs by AnnexinV-FITC/propidium iodide based FACS flow cytometry. It counts as functional. In a few lines: as §4
The subject of assay [17] is HaCaT. Nature of the assay: Induction of apoptosis in human HaCaT cells assessed as viable cells at 223.2 uM after 9 hrs by AnnexinV-FITC/propidium iodide based FACS flow cytometry. It counts as functional. The note with it: read-out: Activity. In a few lines:
as §4

For assay [18], the system named is HaCaT. Nature of the assay: Induction of apoptosis in human HaCaT cells assessed as activation of caspase 3/7 at 55.8 uM after 12 hrs. Type of assay: functional, cell-based. Put shortly:
(§5)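 HaCaT cells were seeded at 10,000 cells/0.2 ml/well, attached overnight and exposed to compound (56–446 µM) for 12 h. Caspase-3/7 activity was measured with the Apo-ONE homogeneous kit, fluorescence 499/521 nm, in triplicate, with medium-only background wells. MTT viability was run in parallel. Results are means of two experiments, t-test against control.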

In assay [19] the test system is HaCaT. Put plainly: Induction of apoptosis in human HaCaT cells assessed as activation of caspase 3/7 after 12 hrs. It counts as functional, cell-based. Put shortly: as §5
Assay [20] deals with HaCaT. Put plainly: Cytotoxicity against human HaCaT cells assessed as LDH release after 24 hrs by CYTOX-96 assay. It counts as functional. The conditions noted are these: read-out: LD50 (the source's name). Put shortly: (§6)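 LDH release was read with the CytoTox 96 kit following the kit protocol after 6 or 24 h drug exposure. Cells were seeded at 10,000/well and attached overnight. Eight concentrations were run with six in-plate replicates; DMSO was <1% in all wells, with medium-only blanks. LD₅₀ is reported as mean ± S.E.M., n = 6. CCD-1106 were grown in supplemented keratinocyte SFM; HaCaT in DMEM/10% FBS.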

The subject of assay [21] is HaCaT. Nature of the assay: Cytotoxicity against human HaCaT cells assessed as LDH release after 6 hrs by CYTOX-96 assay. It counts as functional. The conditions noted are these: read-out: LD50 (the source's name). In a few lines: as §6
In general terms: LDH in the medium is a marker of cell lysis.

Assay [22] can be described thus: Cytotoxicity against HPV-16 transformed human CCD-1106 cells assessed as LDH release after 6 hrs by CYTOX-96 assay. Type of assay: functional. The conditions noted are these: CCD-1106, 6 h, read-out: LD50 (the source's name). Put shortly: as §6
The subject of assay [23] is HaCaT. Nature of the assay: Induction of apoptosis in human HaCaT cells assessed as activation of caspase 3/7 at 56 to 446 uM after 12 hrs. It counts as functional, cell-based. Put shortly: as §5

Epidermal growth factor receptor (Homo sapiens), sequence (P00533 whole entry): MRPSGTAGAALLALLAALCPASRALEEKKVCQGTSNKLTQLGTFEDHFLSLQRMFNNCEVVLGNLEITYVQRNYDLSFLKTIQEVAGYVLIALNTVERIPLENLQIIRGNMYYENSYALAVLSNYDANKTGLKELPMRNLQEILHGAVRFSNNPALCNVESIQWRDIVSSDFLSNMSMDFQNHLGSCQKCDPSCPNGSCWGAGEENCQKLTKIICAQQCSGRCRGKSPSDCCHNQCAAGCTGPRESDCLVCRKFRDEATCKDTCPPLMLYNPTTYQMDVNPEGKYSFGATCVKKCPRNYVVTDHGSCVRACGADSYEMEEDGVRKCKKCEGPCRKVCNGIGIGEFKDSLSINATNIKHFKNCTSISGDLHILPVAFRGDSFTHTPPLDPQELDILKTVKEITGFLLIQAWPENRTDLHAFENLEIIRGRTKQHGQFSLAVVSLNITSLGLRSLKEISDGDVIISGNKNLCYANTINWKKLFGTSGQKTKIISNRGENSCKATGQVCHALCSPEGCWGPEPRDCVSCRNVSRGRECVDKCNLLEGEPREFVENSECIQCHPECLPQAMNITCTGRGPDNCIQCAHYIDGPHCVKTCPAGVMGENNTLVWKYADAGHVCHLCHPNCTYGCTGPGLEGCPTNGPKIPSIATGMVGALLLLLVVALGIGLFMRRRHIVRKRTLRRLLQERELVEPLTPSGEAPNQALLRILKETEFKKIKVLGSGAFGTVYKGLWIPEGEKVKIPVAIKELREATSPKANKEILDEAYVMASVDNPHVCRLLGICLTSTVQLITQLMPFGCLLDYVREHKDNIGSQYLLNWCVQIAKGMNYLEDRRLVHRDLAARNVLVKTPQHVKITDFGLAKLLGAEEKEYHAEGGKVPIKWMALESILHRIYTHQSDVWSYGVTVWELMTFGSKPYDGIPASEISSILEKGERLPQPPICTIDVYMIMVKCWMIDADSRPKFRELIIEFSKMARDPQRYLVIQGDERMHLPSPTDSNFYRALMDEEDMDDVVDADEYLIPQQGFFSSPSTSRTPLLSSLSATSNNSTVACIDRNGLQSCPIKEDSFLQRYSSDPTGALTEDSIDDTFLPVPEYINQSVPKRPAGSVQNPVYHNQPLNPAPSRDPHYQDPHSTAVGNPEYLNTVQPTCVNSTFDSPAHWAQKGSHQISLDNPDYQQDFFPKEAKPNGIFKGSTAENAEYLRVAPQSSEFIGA

By IC50 is commonly meant the concentration at which inhibition is half-maximal. As usually defined, the inhibition is how much of the control response was suppressed. Usually GI50 stands for the concentration at which growth is held to half of that of the control. A lower GI50 goes with greater sensitivity of the cells. For the compound `CCOc1cc(/C=N\Nc2nc3c(c(=O)n(C)c(=O)n3C)n2Cc2ccccc2)ccc1O`, the IC50 in assay [1] is 8 µM. Also, the inhibition in assay [2] worked out at 37%; in assay [3], 39%; in [4], 33%; in assay [5], 11%. The GI50 in [6] was found to be 9 µM; in the assay on HaCaT [7], 22 µM; in [8], 54 µM. The CC50 in assay [9] was 234 µM; in assay [10] it was 112 µM; in the assay on HaCaT [20], 446 µM; in the assay on HaCaT [21], 446 µM; in assay [22], more than 446 µM. The viability at 111.6 µM in the assay with HaCaT [11] was 82%. Further, the Activity is 12% in the assay with HaCaT [12]; 6% in the assay on HaCaT [13]; 10% in the assay with HaCaT [15]; 17% with HaCaT [16]; “Dose-dependent effect” with HaCaT [19]. Further, in the assay on HaCaT [14], the viability at 446 µM was found to be 61%. For the same compound, in the assay on HaCaT [17], the viability at 223.2 µM amounted to 73%. In addition, the outcome in the assay with HaCaT [18] and in the assay with HaCaT [23] was Active.
